Source: ChEMBL document CHEMBL4680238, “Novel octapeptide-DTX prodrugs targeting MMP-7 as effective agents for the treatment of colorectal cancer with lower systemic toxicity” (Eur J Med Chem, 2020)
Residues, ends and D or L forms follow the SMILES beside them. *: point of attachment. X2 = CC(=O)O[C@@]12CO[C@@H]1C[C@H](O)[C@@]1(C)C(=O)[C@H](O)C3=C(C)[C@@H](OC(=O)[C@H](OC(=O)OCc4ccc(N*)cc4)[C@@H](NC(=O)OC(C)(C)C(F)(F)F)c4ccccc4)C[C@@](O)([C@@H](OC(=O)c4cccc(F)c4)[C@H]21)C3(C)C; X1 = CC(=O)O[C@@]12CO[C@@H]1C[C@H](O)[C@@]1(C)C(=O)[C@H](O)C3=C(C)[C@@H](OC(=O)[C@H](OC(=O)OCc4ccc(N*)cc4)[C@@H](NC(=O)OC(C)(C)C)c4ccccc4)C[C@@](O)([C@@H](OC(=O)c4ccccc4)[C@H]21)C3(C)C; Fmoc = O=C(OCC1c2ccccc2-c2ccccc21)*

Assays:
HEK293 = assay: Cytotoxicity against HEK293 cells assessed as reduction in cell viability after 48 hrs by MTT assay; assay type: cell-based; conditions: Homo sapiens, HEK293, 48 h
How it was run: (§1)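 Cells seeded at 5000/well and precultured 1 day. HCT116 grown in McCoy's 5A + 10% FBS; SW620 and HEK293 in DMEM + 10% FBS; CCD18Co in DMEM + 15% FBS. Compounds from 0.1 M DMSO stocks were tested at 10^-10 to 10^-4 mol/L in sixplicate: HCT116 and HEK293 for 48 h, SW620 and CCD18Co for 72 h, at 37 °C, 5% CO2. MTT (5 mg/mL) added for 4 h, then A570 read; IC50 estimated.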

[1] = Half life of compound in PBS buffer at pH 7.4 at 50 ug/ml up to 72 hrs by RP-HPLC analysis; assay type: physicochemical; conditions: dose 50 µg/ml
CCD-18Co = assay: Cytotoxicity against human CCD-18Co cells assessed as reduction in cell viability after 72 hrs by MTT assay; assay type: cell-based; how it was run: as §1
SW-620 = assay: Cytotoxicity against human SW-620 cells assessed as reduction in cell viability after 72 hrs by MTT assay; assay type: functional, cell-based; conditions: SW-620, 72 h; how it was run: as §1
HCT-116 [2] = assay: Cytotoxicity against human HCT-116 cells assessed as reduction in cell viability after 48 hrs by MTT assay; assay type: functional, cell-based; conditions: HCT-116, 48 h; how it was run: as §1
[3] = Half life in Sprague-Dawley rat plasma t 50 ug/ml up to 72 hrs by RP-HPLC analysis; assay type: ADME, cell-free; conditions: dose 50 µg/ml
HCT-116 [4] = assay: Antitumour activity against human HCT-116 cells xenografted in BALB/c nude mouse assessed as tumour growth inhibition at 5 mg/kg, ip administered once for every 7 days for 14 days relative to control; assay type: functional; conditions: HCT-116, ip, 336 h, time 14 day, read-out: TGI
How it was run: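 Male BALB/c nude mice received s.c. HCT116 cells (2 × 10^6 in 0.2 mL PBS). Once tumours reached 100-200 mm3, mice were randomized into groups of six. Dosing was ip, 0.1 mL/10 g, once every 7 days, in DMSO 0.5%/castor oil 5%/ethanol 5%/saline 89.5%; vehicle controls got solvent. Caliper volume V = L×W²×0.52 read every 2-3 days. Tumours excised and weighed on day 14.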

Compound | IC50 (HEK293) [µM] | half-life at 50 ug/ml [1] [h] | IC50 (CCD-18Co) [µM] | IC50 (SW-620) [µM] | IC50 (HCT-116 [2]) [µM] | half-life at 50 ug/ml [3] [h] | inhibition in vivo at 5 mg/kg (HCT-116 [4]) [%]
CC[C@H](C)[C@H](NC(=O)CNC(=O)[C@H](CCSC)NC(=O)[C@@H]1CCCN1C(=O)CNC(C)=O)C(=O)N[C@@H](C)C(=O)NCC(=O)N[C@@H](CCC(N)=O)C(=O)N[C@@H](CC(C)C)C(=O)Nc1ccc(COC(=O)O[C@@H](C(=O)O[C@H]2C[C@@]3(O)[C@@H](OC(=O)c4ccccc4)[C@@H]4[C@]5(OC(C)=O)CO[C@@H]5C[C@H](O)[C@@]4(C)C(=O)[C@H](O)C(=C2C)C3(C)C)[C@@H](NC(=O)OC(C)(C)C)c2ccccc2)cc1 (Ac-GPMGIAGQL-X1) | 11 | > 72 | > 200 | 1.14 | 0.0072 | 23.9 | 
CC[C@H](C)[C@H](NC(=O)CNC(=O)[C@H](CCSC)NC(=O)[C@@H]1CCCN1C(=O)CNC(C)=O)C(=O)N[C@@H](C)C(=O)NCC(=O)N[C@@H](CCC(N)=O)C(=O)N[C@@H](CC(C)C)C(=O)Nc1ccc(COC(=O)O[C@@H](C(=O)O[C@H]2C[C@@]3(O)[C@@H](OC(=O)c4cccc(F)c4)[C@@H]4[C@]5(OC(C)=O)CO[C@@H]5C[C@H](O)[C@@]4(C)C(=O)[C@H](O)C(=C2C)C3(C)C)[C@@H](NC(=O)OC(C)(C)C(F)(F)F)c2ccccc2)cc1 (Ac-GPMGIAGQL-X2) | 21.3 | > 72 | > 200 | > 200 | 0.0209 | 24 | 
CC[C@H](C)[C@H](NC(=O)[C@H](C)NC(=O)[C@H](CCC(N)=O)NC(=O)[C@@H]1CCCN1C(=O)CNC(C)=O)C(=O)N[C@@H](C)C(=O)NCC(=O)N[C@@H](CCC(N)=O)C(=O)N[C@@H](CC(C)C)C(=O)Nc1ccc(COC(=O)O[C@@H](C(=O)O[C@H]2C[C@@]3(O)[C@@H](OC(=O)c4ccccc4)[C@@H]4[C@]5(OC(C)=O)CO[C@@H]5C[C@H](O)[C@@]4(C)C(=O)[C@H](O)C(=C2C)C3(C)C)[C@@H](NC(=O)OC(C)(C)C)c2ccccc2)cc1 (Ac-GPQAIAGQL-X1) | 106 | > 72 | > 200 | > 200 | 0.0113 | 12 | 
CC[C@H](C)[C@H](NC(=O)[C@H](C)NC(=O)[C@H](CCC(N)=O)NC(=O)[C@@H]1CCCN1C(=O)CNC(C)=O)C(=O)N[C@@H](C)C(=O)NCC(=O)N[C@@H](CCC(N)=O)C(=O)N[C@@H](CC(C)C)C(=O)Nc1ccc(COC(=O)O[C@@H](C(=O)O[C@H]2C[C@@]3(O)[C@@H](OC(=O)c4cccc(F)c4)[C@@H]4[C@]5(OC(C)=O)CO[C@@H]5C[C@H](O)[C@@]4(C)C(=O)[C@H](O)C(=C2C)C3(C)C)[C@@H](NC(=O)OC(C)(C)C(F)(F)F)c2ccccc2)cc1 (Ac-GPQAIAGQL-X2) | 94.1 | > 72 | > 200 | 0.65 | 0.0054 | 24 | 
CC(=O)NCC(=O)N1CCC[C@H]1C(=O)N[C@@H](CCC(N)=O)C(=O)NCC(=O)N[C@@H](CC(C)C)C(=O)N[C@@H](C)C(=O)NCC(=O)N[C@@H](CCC(N)=O)C(=O)N[C@@H](CC(C)C)C(=O)Nc1ccc(COC(=O)O[C@@H](C(=O)O[C@H]2C[C@@]3(O)[C@@H](OC(=O)c4ccccc4)[C@@H]4[C@]5(OC(C)=O)CO[C@@H]5C[C@H](O)[C@@]4(C)C(=O)[C@H](O)C(=C2C)C3(C)C)[C@@H](NC(=O)OC(C)(C)C)c2ccccc2)cc1 (Ac-GPQGLAGQL-X1) | 165 | 35.1 | > 200 | 21.9 | 0.0052 | 14 | 
CC(=O)NCC(=O)N1CCC[C@H]1C(=O)N[C@@H](CCC(N)=O)C(=O)NCC(=O)N[C@@H](CC(C)C)C(=O)N[C@@H](C)C(=O)NCC(=O)N[C@@H](CCC(N)=O)C(=O)N[C@@H](CC(C)C)C(=O)Nc1ccc(COC(=O)O[C@@H](C(=O)O[C@H]2C[C@@]3(O)[C@@H](OC(=O)c4cccc(F)c4)[C@@H]4[C@]5(OC(C)=O)CO[C@@H]5C[C@H](O)[C@@]4(C)C(=O)[C@H](O)C(=C2C)C3(C)C)[C@@H](NC(=O)OC(C)(C)C(F)(F)F)c2ccccc2)cc1 (Ac-GPQGLAGQL-X2) | 6.17 | 48.3 | > 200 | > 200 | 0.0257 | 24.1 | 
CC[C@H](C)[C@H](NC(=O)CNC(=O)[C@H](CC(C)C)NC(=O)[C@@H]1CCCN1C(=O)CNC(=O)OCC1c2ccccc2-c2ccccc21)C(=O)N[C@@H](C)C(=O)NCC(=O)N[C@@H](CCC(N)=O)C(=O)N[C@@H](CC(C)C)C(=O)Nc1ccc(COC(=O)O[C@@H](C(=O)O[C@H]2C[C@@]3(O)[C@@H](OC(=O)c4ccccc4)[C@@H]4[C@]5(OC(C)=O)CO[C@@H]5C[C@H](O)[C@@]4(C)C(=O)[C@H](O)C(=C2C)C3(C)C)[C@@H](NC(=O)OC(C)(C)C)c2ccccc2)cc1 (Fmoc-GPLGIAGQL-X1) | 15.2 | > 72 | > 200 | 1.01 | 0.0098 | 35.9 | 
CC[C@H](C)[C@H](NC(=O)CNC(=O)[C@H](CC(C)C)NC(=O)[C@@H]1CCCN1C(=O)CNC(=O)OCC1c2ccccc2-c2ccccc21)C(=O)N[C@@H](C)C(=O)NCC(=O)N[C@@H](CCC(N)=O)C(=O)N[C@@H](CC(C)C)C(=O)Nc1ccc(COC(=O)O[C@@H](C(=O)O[C@H]2C[C@@]3(O)[C@@H](OC(=O)c4cccc(F)c4)[C@@H]4[C@]5(OC(C)=O)CO[C@@H]5C[C@H](O)[C@@]4(C)C(=O)[C@H](O)C(=C2C)C3(C)C)[C@@H](NC(=O)OC(C)(C)C(F)(F)F)c2ccccc2)cc1 (Fmoc-GPLGIAGQL-X2) | 38.3 | > 72 | > 200 | 0.21 | 0.439 | 47.8 | 
O=c1[nH]cc(F)c(=O)[nH]1 [FLUOROURACIL] | 79.3 |  | > 200 | 6.96 | 26 |  | 11.4
